Laboratory results: ChEMBL document CHEMBL1828528, “Acyclic nucleoside thiophosphonates as potent inhibitors of HIV and HBV replication” (Eur J Med Chem, 2011)

Columns and labels:
[1] = tested on: Human immunodeficiency virus 1; experiment: Ratio EC50 for PMPA to compound for HIV1 clade B isolate 2056 infected in human H9 cells assessed as inhibition of viral replication; format: functional
[2] = tested on: Human immunodeficiency virus 1; experiment: Ratio EC50 for PMPA to compound for HIV1 clade F isolate 2338 infected in human H9 cells assessed as inhibition of viral replication; format: functional
[3] = tested on: Human immunodeficiency virus 1; experiment: Ratio EC50 for PMPA to compound for HIV1 clade A isolate 4113 infected in human H9 cells assessed as inhibition of viral replication; format: functional
[4] = tested on: Human immunodeficiency virus 1; experiment: Ratio EC50 for PMPA to compound for HIV1 clade G isolate 3187 infected in human H9 cells assessed as inhibition of viral replication; format: functional
[5] = tested on: Human immunodeficiency virus 1; experiment: Ratio EC50 for PMPA to compound for HIV1 clade B isolate 1722 infected in human H9 cells assessed as inhibition of viral replication; format: functional
[6] = tested on: Human immunodeficiency virus 1; experiment: Ratio EC50 for PMPA to compound for HIV1 clade A/E isolate 2165 infected in human H9 cells assessed as inhibition of viral replication; format: functional
[7] = tested on: Human immunodeficiency virus 1; experiment: Ratio EC50 for PMPA to compound for HIV1 clade D isolate 1649 infected in human H9 cells assessed as inhibition of viral replication; format: functional
[8] = tested on: Human immunodeficiency virus 1; experiment: Ratio EC50 for PMPA to compound for HIV1 clade C isolate 4110 infected in human H9 cells assessed as inhibition of viral replication; format: functional
[9] = tested on: Hepatitis B virus; experiment: Ratio EC50 for PMEA to compound for Hepatitis B virus infected in human HuH7 cells assessed as reduction in viral DNA level treated day 3 to day 8 post transfection by real time quantitative PCR analysis; format: functional, Huh-7
[10] = tested on: Human immunodeficiency virus 1; experiment: Ratio EC50 for PMEA to compound for HIV1 clade B isolate 2101 infected in human H9 cells assessed as inhibition of viral replication; format: functional
Outline: (§1)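 Ratio computed as EC50 of PMEA divided by EC50 of the test compound, both measured against the same clinical isolate in H9 cells.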

[11] = tested on: Human immunodeficiency virus 1; experiment: Ratio EC50 for PMEA to compound for HIV1 clade B isolate 1722 infected in human H9 cells assessed as inhibition of viral replication; format: functional; outline: as §1
[12] = tested on: Human immunodeficiency virus 1; experiment: Ratio EC50 for PMEA to compound for HIV1 clade F isolate 2338 infected in human H9 cells assessed as inhibition of viral replication; format: functional; outline: as §1
[13] = tested on: Human immunodeficiency virus 1; experiment: Ratio EC50 for PMEA to compound for HIV1 clade D isolate 1649 infected in human H9 cells assessed as inhibition of viral replication; format: functional; outline: as §1
[14] = tested on: Human immunodeficiency virus 1; experiment: Ratio EC50 for PMEA to compound for HIV1 clade B isolate 2056 infected in human H9 cells assessed as inhibition of viral replication; format: functional; outline: as §1
[15] = tested on: Human immunodeficiency virus 1; experiment: Ratio EC50 for PMEA to compound for HIV1 clade C isolate 2914 infected in human H9 cells assessed as inhibition of viral replication; format: functional; outline: as §1
[16] = tested on: Human immunodeficiency virus 1; experiment: Ratio EC50 for PMEA to compound for HIV1 clade G isolate 3187 infected in human H9 cells assessed as inhibition of viral replication; format: functional
[17] = tested on: Human immunodeficiency virus 1; experiment: Ratio EC50 for PMEA to compound for HIV1 clade A isolate 4113 infected in human H9 cells assessed as inhibition of viral replication; format: functional; outline: as §1

SMILES: C[C@H](Cn1cnc2c(N)ncnc21)OCP(=O)([O-])[S-].[Na+].[Na+] (some centres not stated)
- Ratio EC50 [1]: 2.77
- Ratio EC50 [2]: 0.2
- Ratio EC50 [3]: 1.25
- Ratio EC50 [4]: 1.25
- Ratio EC50 [5]: 1.35
- Ratio EC50 [6]: 1.5
- Ratio EC50 [7]: 0.14
- Ratio EC50 [8]: 1.54

SMILES: Nc1ncnc2c1ncn2CCOCP(=O)([O-])[S-].[Na+].[Na+] (configuration not stated)
- Ratio EC50 [9]: 1.5
- Ratio EC50 [10]: 7.16
- Ratio EC50 [11]: 0.66
- Ratio EC50 [12]: 0.86
- Ratio EC50 [13]: 0.11
- Ratio EC50 [14]: 0.29
- Ratio EC50 [15]: 2.96
- Ratio EC50 [16]: 0.25
- Ratio EC50 [17]: 10.8
